Assay results taken from PubChem BioAssay.
Inconclusive results are not listed.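 Rule for the calls, unless noted: active = viability increase at or above a cutoff of the median across tested compounds plus 3 SD (cut at about 8.5% in these data, passing the limit was not always enough); inconclusive = some gains above the cutoff, reason not given; inactive = the rest.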

How the values were obtained:
[1] = S. cerevisiae growth inhibition in permissive medium (OD615), pilot counter-assay for S. cerevisiae lifespan shortening project, permissive growth control (AID 705;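 active = growth inhibition above 25% in both replicates, a cutoff set 3 SD above the mean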); conditions: OD615, 24 h, at 10 µM, active compounds read high
Method in brief: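 System – S. cerevisiae with engineered DeaD lifespan system · Buffer or medium – SC raffinose/galactose permissive medium · Schedule – cells pre-grown 4 h, then 24 h compound exposure, 30 °C humidified · Technique – culture turbidity as optical density at 615 nm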

[2] = S. cerevisiae growth inhibition in restrictive medium, OD615, pilot screen, restrictive growth control, yeast lifespan reduction project (AID 706;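 active = growth inhibition above a set limit, 3 SD over mean compound inhibition, in both replicates, cut at about 43% in these data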;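 note: modified DeaD lifespan yeast strain shifted to restrictive glucose medium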); conditions: OD615, 48 h, at 10 µM, active compounds read high
Method in brief: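 Material: engineered S. cerevisiae DeaD strain / Medium: glucose-based CSMM-D restrictive medium / Compound: single dose of 10 µM compound final, 0.25% DMSO / Timing: 4 h pre-incubation, 48 h exposure at 30 °C / Technique: OD615 absorbance reading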

[3] = doxorubicin toxicity protection in MRP-1 cells – H69AR cells, CellTiter-Glo, duplicate, MRP-1 activator project, pilot screen (AID 807); conditions: H69AR viability with doxorubicin, CellTiter-Glo luminescence; at 10 µM; active compounds read high;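 note: compound pretreatment 18-22 h then 72 h combined with doxorubicin; 0% = doxorubicin alone and 100% = vehicle without doxorubicin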
[4] = viability of HCT116 without oncogenic beta-catenin – human colon tumor cells, pilot screen (AID 823;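 active = cell viability at or below a set limit in both duplicate runs, the limit being the all-compound median minus 4 SD, cut at about 23% in these data, passing the limit was not always enough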;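 note: 0% = wells killed by 20 µM Hyamine and 100% = untreated DMSO cell wells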); conditions: HCT116 beta-catenin knockout viability, CellTiter-Glo, 60 h; at 10 µM; active compounds read low
[5] = viability of PTEN-null HCT116 cells – cell-based, HCT116 clonal line, CellTiter-Glo, pilot screen (AID 824;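 active = viability at or below 27.92% in each of two runs, the all-compound median minus 4 SD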;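 note: 0% = 20 µM Hyamine control and 100% = vehicle cell control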); conditions: HCT116 PTEN-deleted viability, 60 h, at 10 µM, active compounds read low
[6] = RAM pathway blockade in budding yeast – dse1pr::URA3 reporter, 5-FOA selection, pilot screen (AID 869;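 active = inhibition over a set limit, the all-compound mean plus 3 SD, in both replicate runs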;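 note: 0% = DMSO wells with no growth and 100% = 10 µM 1-NA-PP1 with full growth; RAM network block rescues cells from 5-FOA so hits raise OD615 growth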); conditions: S. cerevisiae dse1pr::URA3 5-FOA growth, OD615, 2 d; at 10 µM; active compounds read high; strain carries analog-sensitive mutant Cbk1 kinase
[7] = RAM signaling pathway blockade in yeast – S. cerevisiae, Pdr1DBD-CYC8 efflux-inhibited sensitized strain, primary screen (AID 1298;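 active = RAM network inhibition above 8.4% in each of two replicates, 3 SD over the compound average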;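 note: 0% = DMSO untreated cells without growth and 100% = 10 µM 1-NA-PP1 full growth; higher means more yeast growth rescued from 5-FOA killing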); conditions: S. cerevisiae cbk1-as DSE1-URA3 strain, 5-FOA growth OD615, 2 d; at 50 µM; active compounds read high

CCCn1c(CNc2ccc(Br)cc2)nc2ccccc21
inactive: growth inhibition [1] -11.7% | growth inhibition [2] -9.32% | viability increase [3] -3.5% | viability [4] 88.2% | viability [5] 82.7% | inhibition [6] 1.47% | RAM network inhibition [7] 1.62%

CCc1nnc(NC(=O)CCN2C(=O)CCC2=O)s1
inactive: growth inhibition [1] 4.12% | growth inhibition [2] 5.96% | viability increase [3] 0.69% | viability [4] 97.3% | viability [5] 93.6% | inhibition [6] 0.52% | RAM network inhibition [7] 3.17%

CCC(=O)Nc1ccccc1C(=O)N1CCN(Cc2ccccc2)CC1
inactive: growth inhibition [1] 2.08% | growth inhibition [2] 3.03% | viability increase [3] -1.2% | viability [4] 99.8% | viability [5] 99.7% | inhibition [6] 1.6% | RAM network inhibition [7] 3.32%

CC(=O)Oc1cccc(N2C(=O)C3CC=C(Cl)CC3C2=O)c1 (stereo not given)
inactive: growth inhibition [1] -5.15% | growth inhibition [2] -22.9% | viability increase [3] -0.7% | viability [4] 89.6% | viability [5] 87.9% | inhibition [6] 2.81% | RAM network inhibition [7] 1.87%

CC(C)CC(NS(=O)(=O)c1ccc2c(c1)oc(=O)n2C)C(=O)NCc1cccnc1 (stereo not given)
inactive: growth inhibition [1] -0.43% | growth inhibition [2] 15.8% | viability increase [3] -0.08% | viability [4] 112% | viability [5] 98.9% | inhibition [6] 1.82% | RAM network inhibition [7] 0.99%

Cc1n[nH]c(=O)nc1NCc1ccccc1
inactive: growth inhibition [1] -8.25% | growth inhibition [2] -29% | viability increase [3] -0.55% | viability [4] 95% | viability [5] 93.9% | inhibition [6] 1.48% | RAM network inhibition [7] 0.91%

Cc1c(C#N)c2ccccc2n1CCOc1ccccc1F
inactive: growth inhibition [1] -5.92% | growth inhibition [2] -11.9% | viability increase [3] 1.94% | viability [4] 69.8% | viability [5] 68.5% | inhibition [6] 2.25% | RAM network inhibition [7] 6.77%

Cc1ccccc1-c1nnc(-c2ccccc2)o1
inactive: growth inhibition [1] -0.03% | growth inhibition [2] -4.75% | viability increase [3] -4.15% | viability [4] 80.9% | viability [5] 83.1% | inhibition [6] 1.82% | RAM network inhibition [7] 0.2%

Nc1nnc(N2CCc3ccccc32)s1
inactive: growth inhibition [1] -1.08% | growth inhibition [2] 16.4% | viability increase [3] -4.19% | viability [4] 105% | viability [5] 102% | inhibition [6] 0.805% | RAM network inhibition [7] 0.42%

Clc1ccc(-c2nc(-c3ccccn3)no2)cc1Cl
inactive: growth inhibition [1] -4.08% | growth inhibition [2] 0.26% | viability increase [3] -4.17% | viability [4] 72.6% | viability [5] 67.7% | inhibition [6] 2.6% | RAM network inhibition [7] 3.88%

CCOC(=O)C1CCN(S(=O)(=O)c2ccc(OCC)cc2)CC1
inactive: growth inhibition [1] -6.07% | growth inhibition [2] -13.5% | viability increase [3] -2.24% | viability [4] 92% | viability [5] 94.4% | inhibition [6] 0.575% | RAM network inhibition [7] 6.62%

Cc1ccc2cc(CCNC(=O)CC(C)C)c(=O)[nH]c2c1
inactive: growth inhibition [1] -7.75% | growth inhibition [2] -0.53% | viability increase [3] 0.14% | viability [4] 105% | viability [5] 103% | inhibition [6] 1.69% | RAM network inhibition [7] 3.87%

CC1CC(C)CN(S(=O)(=O)c2ccc(NC(=O)C3COc4ccccc4O3)cc2)C1 (stereo not given)
inactive: growth inhibition [1] -14.1% | growth inhibition [2] -24.7% | viability increase [3] -7.35% | viability [4] 53.9% | viability [5] 54.7% | inhibition [6] 3.38% | RAM network inhibition [7] 2.76%

Cc1cc(-c2ccccc2)n2ncc(C#N)c2n1
inactive: growth inhibition [1] -0.51% | growth inhibition [2] 2.26% | viability increase [3] -1.18% | viability [4] 103% | viability [5] 98.8% | inhibition [6] 1.17% | RAM network inhibition [7] 2.36%

COc1ccc(-c2nc(C(N)=O)c3[nH]c(=O)n(-c4cccc(C)c4)c3n2)c(OC)c1
inactive: growth inhibition [1] -10.8% | growth inhibition [2] -14.3% | viability increase [3] -5.41% | viability [4] 81.6% | viability [5] 74.3% | inhibition [6] 3.42% | RAM network inhibition [7] 5.6%
